Measurements taken from ChEMBL document CHEMBL2331081, “Fragment-based drug design and identification of HJC0123, a novel orally bioavailable STAT3 inhibitor for cancer therapy” (Eur J Med Chem, 2013).
pIC50: −log10 of the molar value. Calls of active or inactive are those of the source. The calls are words filed in the database; no cut-off is given here.

Experiments:
MCF7 = test: CYtotoxicity against ER-positive human MCF7 cells by MTS assay; type: functional, cell-based
Method in brief: (§1)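 Cells seeded at 2×10^3/well, exposed to DMSO or 0.01, 0.1, 1, 5, 10 and 100 μM compound for 72 h. MTS reagent added, then OD at 550 nm read after 1 h at 37 °C. Quadruplicate wells per concentration.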

ASPC1 = test: CYtotoxicity against human AsPC1 cells by MTS assay; type: functional, cell-based; method in brief: as §1
PANC-1 = test: CYtotoxicity against human PANC1 cells by MTS assay; type: functional, cell-based; method in brief: as §1
MDA-MB-231 [1] = test: CYtotoxicity against ER-negative human MDA-MB-231 cells by MTS assay; type: functional, cell-based; method in brief: as §1
MDA-MB-231 [2] = test: Cell cycle arrest in human MDA-MB-231 cells assessed as accumulation at G2/M phase at 2.5 uM after 24 hrs by flow cytometry (reference value: 25.1 %); type: functional
[3] = biological target: Signal transducer and activator of transcription 3 (Homo sapiens) (UniProt P40763); test: Inhibition of STAT3 promoter activity in human MDA-MB-231 cells at 5 uM after 24 hrs by luciferase reporter gene assay relative to control; type: cell-based
Method in brief: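 MDA-MB-231 cells seeded at 5×10^4/well in RPMI-1640 with 10% FBS and were transiently transfected 4 h after plating. Each well received 0.5 μg DNA: pSTAT3-Luc (95%) and renilla control vector (5%). Compound was added 5 h post-transfection for 24 h. Read-out is dual luciferase, as firefly/renilla ratio relative to DMSO control. Triplicate wells; representative of ≥3 independent experiments.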

MDA-MB-231 [4] = test: Cell cycle arrest in human MDA-MB-231 cells assessed as accumulation at S phase after 24 hrs by flow cytometry; type: functional, cell-based
MDA-MB-231 [5] = test: Cell cycle arrest in human MDA-MB-231 cells assessed as accumulation at S phase at 2.5 uM after 24 hrs by flow cytometry (reference value: 16.7 %); type: functional
MDA-MB-231 [6] = test: Cell cycle arrest in human MDA-MB-231 cells assessed as accumulation at G0/G1 phase at 2.5 uM after 24 hrs by flow cytometry (reference value: 53.6 %); type: functional
MDA-MB-231 [7] = test: Induction of apoptosis in human MDA-MB-231 cells assessed as late apoptotic cells at 1 uM after 48 hrs by annexin V-based flow cytometry (reference value: 4.98 %); type: functional
[8] = biological target: Signal transducer and activator of transcription 3 (Homo sapiens) (UniProt P40763); test: Inhibition of STAT3 phosphorylation at Tyr-705 in human MDA-MB-231 cells at 5 uM after 24 hrs by Western blot analysis; type: cell-based
Method in brief: (§2)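 Whole-cell lysates of treated MDA-MB-231 cells; 40 µg protein per lane run on 10% SDS-PAGE and transferred to nitrocellulose. Blocked in 5% milk/1% Tween 20 in TBS. Probed for pSTAT3-Y705 (1:3000), STAT3 (1:2000) and cleaved caspase-3 (1:2000), with β-actin as loading reference. Secondary antibody at 1:4000, ECL detection.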

MDA-MB-231 [9] = test: Induction of apoptosis in human MDA-MB-231 cells assessed as early apoptotic cells at 2.5 uM after 48 hrs by annexin V-based flow cytometry (reference value: 4.16 %); type: functional
MDA-MB-231 [10] = test: Induction of apoptosis in human MDA-MB-231 cells assessed as early apoptotic cells at 5 uM after 48 hrs by annexin V-based flow cytometry (reference value: 4.16 %); type: functional
MDA-MB-231 [11] = test: Induction of apoptosis in human MDA-MB-231 cells assessed as viable cells at 5 uM after 48 hrs by annexin V-based flow cytometry (reference value: 90.62 %); type: functional; settings: MDA-MB-231, 48 h, read-out: Activity
MDA-MB-231 [12] = test: Cell cycle arrest in human MDA-MB-231 cells assessed as accumulation at G2/M phase at 5 uM after 24 hrs by flow cytometry (reference value: 25.1 %); type: functional
MDA-MB-231 [13] = test: Induction of apoptosis in human MDA-MB-231 cells assessed as dead cells at 2.5 uM after 48 hrs by annexin V-based flow cytometry (reference value: 0.24 %); type: functional
MDA-MB-231 [14] = test: Cell cycle arrest in human MDA-MB-231 cells assessed as accumulation at G0/G1 phase at 5 uM after 24 hrs by flow cytometry (reference value: 53.6 %); type: functional
[15] = biological target: Signal transducer and activator of transcription 3 (Homo sapiens) (UniProt P40763); test: Inhibition of total STAT3 protein expression in human MDA-MB-231 cells at 5 uM after 48 hrs by Western blot analysis; type: cell-based; method in brief: as §2
MDA-MB-231 [16] = test: Induction of apoptosis in human MDA-MB-231 cells assessed as dead cells at 5 uM after 48 hrs by annexin V-based flow cytometry (reference value: 0.24 %); type: functional
MDA-MB-231 [17] = test: Cell cycle arrest in human MDA-MB-231 cells assessed as accumulation at G0/G1 phase at 1 uM after 24 hrs by flow cytometry (reference value: 53.6 %); type: functional
MDA-MB-231 [18] = test: Antiproliferative activity against human MDA-MB-231 cells assessed as change in cell morphology after 48 hrs by light microscopy; type: functional, cell-based
MDA-MB-231 [19] = test: Induction of apoptosis in human MDA-MB-231 cells assessed as caspase-3 cleavage at 5 uM after 24 to 48 hrs by Western blot analysis; type: functional, cell-based; method in brief: as §2
MDA-MB-231 [20] = test: Induction of apoptosis in human MDA-MB-231 cells assessed as early apoptotic cells at 1 uM after 48 hrs by annexin V-based flow cytometry (reference value: 4.16 %); type: functional
MDA-MB-231 [21] = test: Induction of apoptosis in human MDA-MB-231 cells assessed as viable cells at 1 uM after 48 hrs by annexin V-based flow cytometry (reference value: 90.62 %); type: functional; settings: MDA-MB-231, 48 h, read-out: Activity
MDA-MB-231 [22] = test: Cell cycle arrest in human MDA-MB-231 cells assessed as accumulation at S phase at 1 uM after 24 hrs by flow cytometry (reference value: 16.7 %); type: functional
[23] = biological target: Signal transducer and activator of transcription 3 (Homo sapiens) (UniProt P40763); test: Inhibition of STAT3 phosphorylation at Tyr-705 in human MDA-MB-231 cells at 5 uM after 48 hrs by Western blot analysis; type: cell-based; method in brief: as §2
MDA-MB-231 [24] = test: Induction of apoptosis in human MDA-MB-231 cells assessed as viable cells at 2.5 uM after 48 hrs by annexin V-based flow cytometry (reference value: 90.62 %); type: functional; settings: MDA-MB-231, 48 h, read-out: Activity
MDA-MB-231 [25] = test: Antitumor activity against human MDA-MB-231 cells xenografted in immunodeficient nude mouse assessed as reduction in tumor volume at 50 mg/kg, po administered 5 days a week; type: functional, organism-based; design: dose 50 mg/kg
Method in brief: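 Female nude mice aged 4–6 weeks were used, housed in a barrier unit. Each mouse received 2.5×10^6 fresh MDA-MB-231 cells in 100 µL PBS into the 3rd mammary fat pad (orthotopic). Mice were randomized into 2 groups of 6–7. Oral dosing or vehicle (50% DMSO/50% PEG) started once tumors reached 200 mm³. Tumor volume measured daily, calculated as 0.5×L×W².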

MDA-MB-231 [26] = test: Induction of apoptosis in human MDA-MB-231 cells assessed as late apoptotic cells at 5 uM after 48 hrs by annexin V-based flow cytometry (reference value: 4.98 %); type: functional
Mus musculus = test: Toxicity in human MDA-MB-231 cells xenografted immunodeficient nude mouse assessed as change in body weight at 50 mg/kg, po; settings: in vivo
[27] = biological target: Signal transducer and activator of transcription 3 (Homo sapiens) (UniProt P40763); test: Inhibition of total STAT3 protein expression in human MDA-MB-231 cells at 5 uM after 24 hrs by Western blot analysis; type: cell-based; method in brief: as §2
MDA-MB-231 [28] = test: Cell cycle arrest in human MDA-MB-231 cells assessed as accumulation at G2/M phase at 1 uM after 24 hrs by flow cytometry (reference value: 25.1 %); type: functional
MDA-MB-231 [29] = test: Induction of apoptosis in human MDA-MB-231 cells assessed as dead cells at 1 uM after 48 hrs by annexin V-based flow cytometry (reference value: 0.24 %); type: functional
MDA-MB-231 [30] = test: Cell cycle arrest in human MDA-MB-231 cells assessed as accumulation at S phase at 5 uM after 24 hrs by flow cytometry (reference value: 16.7 %); type: functional
MDA-MB-231 [31] = test: Induction of apoptosis in human MDA-MB-231 cells assessed as late apoptotic cells at 2.5 uM after 48 hrs by annexin V-based flow cytometry (reference value: 4.98 %); type: functional

Signal transducer and activator of transcription 3 (Homo sapiens), sequence (P40763 whole entry): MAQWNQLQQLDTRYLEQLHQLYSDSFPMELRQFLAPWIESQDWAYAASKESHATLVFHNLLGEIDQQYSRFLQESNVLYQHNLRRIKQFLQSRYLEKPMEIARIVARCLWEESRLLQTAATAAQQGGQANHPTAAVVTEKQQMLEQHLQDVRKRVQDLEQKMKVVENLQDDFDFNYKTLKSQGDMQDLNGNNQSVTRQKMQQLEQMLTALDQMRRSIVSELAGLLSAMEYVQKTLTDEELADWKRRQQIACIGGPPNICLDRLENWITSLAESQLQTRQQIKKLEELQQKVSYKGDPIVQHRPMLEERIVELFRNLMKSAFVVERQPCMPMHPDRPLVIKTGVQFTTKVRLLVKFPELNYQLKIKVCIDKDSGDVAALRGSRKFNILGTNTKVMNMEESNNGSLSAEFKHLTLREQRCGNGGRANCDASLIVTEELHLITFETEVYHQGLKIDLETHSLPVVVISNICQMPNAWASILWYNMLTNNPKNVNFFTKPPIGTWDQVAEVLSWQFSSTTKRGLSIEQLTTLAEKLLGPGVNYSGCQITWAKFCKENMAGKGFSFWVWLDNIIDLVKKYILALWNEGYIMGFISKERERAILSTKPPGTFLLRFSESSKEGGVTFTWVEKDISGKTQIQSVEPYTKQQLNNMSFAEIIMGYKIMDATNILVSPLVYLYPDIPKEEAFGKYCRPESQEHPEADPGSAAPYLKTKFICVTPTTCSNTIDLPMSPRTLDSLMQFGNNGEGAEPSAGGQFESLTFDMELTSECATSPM

`O=C(Nc1ccc2c(c1)S(=O)(=O)C=C2)c1cc(-c2ccccc2)nc(-c2ccccc2)c1` showed a pIC50 (MCF7) of 6.19, a pIC50 (ASPC1) of 6.92 and a pIC50 (PANC-1) of 6.51. It also gave a pIC50 (MDA-MB-231 [1]) of 6.35.
With `O=C(Nc1ccc2c(c1)S(=O)(=O)C=C2)c1ccncc1` the pIC50 (MCF7) was < 5.00 and the pIC50 (MDA-MB-231 [1]) was < 5.00.
`C[C@H](NC(=O)c1cc(Cl)ccc1O)c1ccccc1` was tested, and the pIC50 (MCF7) was 6.05, the pIC50 (ASPC1) was 5.12 and the pIC50 (PANC-1) was 5.07. The pIC50 (MDA-MB-231 [1]) was 5.05.
`O=C(Nc1ccc2c(c1)S(=O)(=O)C=C2)c1cc(-c2ccccc2)nc2ccccc12` was tested, and the Activity (MDA-MB-231 [2]) was 27.5%, the inhibition [3] was 65% and the Activity (MDA-MB-231 [4]) was “Dose-dependent effect”. It also gave an Activity (MDA-MB-231 [5]) of 21.9%, an Activity (MDA-MB-231 [6]) of 43.7% and an Activity (MDA-MB-231 [7]) of 9.26%. The inhibition [8] was “Active”, the Activity (MDA-MB-231 [9]) was 28.53% and the Activity (MDA-MB-231 [10]) was 66.12%. The viability at 5 µM (MDA-MB-231 [11]) was 19.5%, the Activity (MDA-MB-231 [12]) was 25.8% and the pIC50 (MCF7) was 7.00. The Activity (MDA-MB-231 [13]) was 0.32%, the Activity (MDA-MB-231 [14]) was 34.1% and the inhibition [15] was “Active”. It also gave an Activity (MDA-MB-231 [16]) of 0.14%, a pIC50 (ASPC1) of 5.90 and an Activity (MDA-MB-231 [17]) of 51.5%. For the same compound, the Activity (MDA-MB-231 [18]) was “Dose-dependent effect”, the Activity (MDA-MB-231 [19]) was “Active” and the pIC50 (PANC-1) was 6.59. It also gave an Activity (MDA-MB-231 [20]) of 9.31%, a viability at 1 µM (MDA-MB-231 [21]) of 80.8% and an Activity (MDA-MB-231 [22]) of 16.5%. The pIC50 (MDA-MB-231 [1]) was 6.54, the inhibition [23] was “Active” and the viability at 2.5 µM (MDA-MB-231 [24]) was 57.8%. For the same compound, the Activity (MDA-MB-231 [25]) was “Active”, the Activity (MDA-MB-231 [26]) was 14.21% and the Activity (Mus musculus) was “Non-toxic”. The inhibition [27] was “Active”, the Activity (MDA-MB-231 [28]) was 27.6% and the Activity (MDA-MB-231 [29]) was 0.67%. It also gave an Activity (MDA-MB-231 [30]) of 26.2% and an Activity (MDA-MB-231 [31]) of 13.32%.
`O=C(Nc1ccc2c(c1)S(=O)(=O)C=C2)c1ccnc(-c2ccccc2)c1` showed a pIC50 (MCF7) of 5.42, a pIC50 (ASPC1) of 5.89 and a pIC50 (PANC-1) of 5.47. The pIC50 (MDA-MB-231 [1]) was 5.73.
Work on `O=C(Nc1ccc2c(c1)S(=O)(=O)C=C2)c1ccnc2ccccc12` yielded a pIC50 (MCF7) of 5.53, a pIC50 (ASPC1) of 5.16 and a pIC50 (PANC-1) of 5.10. The pIC50 (MDA-MB-231 [1]) was 5.21.
In the case of `O=C(Nc1ccc2c(c1)S(=O)(=O)C=C2)c1c2ccccc2nc2ccccc12`, the pIC50 (MCF7) was < 5.00, the pIC50 (ASPC1) was < 5.00 and the pIC50 (PANC-1) was < 5.00. The pIC50 (MDA-MB-231 [1]) was < 5.00.
`N#C/C(=C\c1cccc(Br)n1)C(=O)Nc1ccc2c(c1)S(=O)(=O)C=C2` was tested, and the pIC50 (MCF7) was 5.48, the pIC50 (ASPC1) was 5.81 and the pIC50 (PANC-1) was 5.79. For the same compound, the pIC50 (MDA-MB-231 [1]) was 5.82.
`O=C(Nc1ccc2c(c1)S(=O)(=O)C=C2)c1cc(Cl)ccc1O` showed a pIC50 (MCF7) of 6.04, a pIC50 (ASPC1) of 5.72 and a pIC50 (PANC-1) of 5.63. For the same compound, the pIC50 (MDA-MB-231 [1]) was 5.79.
For `C[C@H](NC(=O)c1cc(-c2ccccc2)nc2ccccc12)c1ccccc1`, the pIC50 (MCF7) was 5.65, the pIC50 (ASPC1) was < 5.00 and the pIC50 (PANC-1) was < 5.00. For the same compound, the pIC50 (MDA-MB-231 [1]) was 4.07.
`O=C(Nc1nnc(-c2ccco2)o1)c1cc(Cl)ccc1O` was tested, and the pIC50 (MCF7) was < 5.00, the pIC50 (ASPC1) was < 5.00 and the pIC50 (PANC-1) was < 5.00. The pIC50 (MDA-MB-231 [1]) was < 5.00.
For `N#CCC(=O)Nc1ccc2c(c1)S(=O)(=O)C=C2`, the pIC50 (MCF7) was < 5.00 and the pIC50 (MDA-MB-231 [1]) was < 5.00.
